Bioassay records as filed in PubChem.
PolyA inh = polyadenylation inhibitors in yeast reporter cells, primary screen, luminescence, S. cerevisiae; S. cerevisiae SKY197-pL101 polyadenylation reporter, beta-gal luminescence; efflux-impaired pdr1/pdr3 knockout yeast; score 100 = 6 SD above DMSO; activity score, % at 12 µM; actives 0.02% (n = 300,000);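 active = lowest replicate activity score at least 50, where 100 means six control SD above control mean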;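 note: yeast exposed to compound for 9 h at 30 °C; higher score means more reporter readthrough which indicates perturbed polyadenylation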
Pemphigus Ab inh = inhibitors of pemphigus antibody binding to DSG3, primary screen, biochemical, bead-based, flow cytometry, scFv-GFP | Desmoglein-3 (Homo sapiens), P32926 | DSG3-coupled beads, scFv-anti-DSG3-GFP binding; stronger effect = lower value | binding (percent of control), % at 10 µM | actives 0.48% (n = 310,000) | AID 588358, 2011;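 active = binding more than 3 SD below its plate's average and above zero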;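 note: hits lower antibody fragment binding to DSG3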
NALP3 yeast inh = NALP3 inflammasome inhibitors in reconstituted yeast, primary screen, luminescence, uHTS. Yeast reconstituted NLRP3/ASC/caspase-1, beta-gal luminescence, 24 h. inhibition, % at 10 µM. actives 0.39% (n = 330,000). AID 2825, 2010;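 active = inhibition of 50% or more; inactive = inhibition below 50%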;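 note: plate controls were induced DMSO wells for no effect and uninduced yeast grown without galactose for full effect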
Arrestin-AP2 inh = inhibitors of beta-arrestin/AP2 binding, primary screen, biochemical, GPCR trafficking, flow cytometry | FITC-arrestin peptide / GST-AP2 beads; AP2 beta2 appendage carries R879A mutation | inhibition, % at 10 µM | actives 0.31% (n = 340,000) | AID 504490, 2011;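 active = inhibition above a set limit, near 3 SD of compounds lacking own fluorescence, cut at about 54% in these data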;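 note: plate controls were DMSO wells for no effect and 5 µM unlabelled arrestin peptide for full effect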
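Assay system: GST-AP2 R879A bound to glutathione beads, E. coli-expressed; Medium: PBS with 0.05% Tween 20 and 0.1% BSA; Also added: fluorescein-tagged arrestin peptide at 50 nM final; Timing: 12 min plus 1 h, RT; Measured by: flow cytometry, FL1 (488/535 nm); Evaluation: percent drop in bead-associated FITC signal.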
NALP1 yeast inh = NALP1 inflammasome inhibitors in reconstituted yeast, colorimetric, S. cerevisiae, triplicate retest; S. cerevisiae NALP1/ASC/caspase-1 growth, X-gal OD620, 72 h; inhibition, % at 10 µM; actives 0.61% (n = 280,000); in the data active = inhibition mostly above about 24%, no sharp cut-off; inactive = mostly below about 32%
ALR H2O2 inh = inhibitors of human ALR sulfhydryl oxidase, primary screen, biochemical, H2O2 detection, HRP-luminol luminescence, single point. purified ALR, DTT oxidation. actives 3.8% (n = 290,000). inhibition, % (concentration not given with the values);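 active = mean replicate inhibition above about 79%, with every replicate also reaching it, limit read from the data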
Target sequence (P55789 whole entry, looked up): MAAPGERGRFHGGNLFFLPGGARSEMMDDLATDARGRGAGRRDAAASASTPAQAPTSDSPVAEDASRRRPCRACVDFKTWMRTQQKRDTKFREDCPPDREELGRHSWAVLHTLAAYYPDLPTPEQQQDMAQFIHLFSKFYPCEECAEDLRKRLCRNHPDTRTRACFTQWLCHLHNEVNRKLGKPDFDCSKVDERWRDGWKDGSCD
The depositor's hits bear a star; . = no result given. Most compounds without a hit are left out; they make up all but 4.6% or so of the library.

SMILES	PolyA inh	Pemphigus Ab inh	NALP3 yeast inh	Arrestin-AP2 inh	NALP1 yeast inh	ALR H2O2 inh
Oc1ccccc1CNc1ccc2c(c1)OCCO2	12	96	32	20	12	99*
CCN(CCCNC(=O)C1CCN(S(=O)(=O)c2c(C)[nH]c(=O)[nH]c2=O)CC1)c1cccc(C)c1	17	109	11	-8	5	.
COc1ccc(NC(=O)CSc2nccn2Cc2ccco2)cc1OC	-16	115	6	-3	-3	55
CCN(CC)CCCn1c2c(c(SCC(=O)Nc3nc4ccccc4s3)nc1=O)CCC2	-4	105	8	8	.	99*
CC(=O)c1c(C)[nH]c(C(=O)CSc2nc3ccc(C)cc3[nH]2)c1C	-4	108	5	4	25	97*
COc1ccc2[nH]cc(CCNS(=O)(=O)c3ccc(F)cc3)c2c1	10	104	17	37	5	22
Cc1ccccc1OCC(=O)Nc1ccncc1	1	94	20	12	14	99*
CC1(C)CC(NC(=O)C2CCN(S(=O)(=O)c3ccc(Cl)c(C(F)(F)F)c3)CC2)CC(C)(C)N1	.	110	.	-9	.	.
CC1CCc2ccccc2N1CC(=O)Nc1cccc(S(=O)(=O)N2CCCC2)c1 (configuration not stated)	.	106	6	2	.	.
Cc1cccc(N2CCN(S(=O)(=O)c3cc(-c4cc(C)no4)ccc3C)CC2C)c1 (configuration not stated)	2	104	11	14	16	-3
CC(=O)Nc1ccc(NC(=O)c2c(-c3ccccc3)noc2C)cn1	16	96	-8	-2	19	-16
COc1cccc(-c2nc(CS(=O)(=O)CC(=O)NCCc3cc(OC)ccc3OC)c(C)o2)c1	7	102	4	43	25	99*
COc1cccc(-c2cccc(NC(=O)C3CCN(CCCn4cccn4)CC3)c2)c1	.	103	.	.	.	.
COc1cc2c(cc1OC)C(C)N(C(=O)c1cc(Cl)nc(Cl)c1)CC2 (configuration not stated)	-3	105	4	9	16	1
Cc1c(NC(=O)COC(=O)C2=COCCO2)cccc1[N+](=O)[O-]	-5	101	20	-2	.	.
Cc1ccc(C(=O)NC2CC(C)(C)NC(C)(C)C2)cc1C	-3	105	11	0	10	99*
O=C(O)c1ccc(N=N/C(=N\Nc2ccc(C(=O)O)cc2)c2ccccc2)cc1	1	.	33	1	.	98*
COc1ccc(C(=O)NC2=NCCS2)cc1S(=O)(=O)N1CCOCC1	.	110	.	.	.	.
O=C(O)COc1ccccc1/C=C1\SC(=O)N(Cc2ccc(F)cc2)C1=O	4	104	8	0	21	98*
Oc1cc(O)cc(-c2cc3ccc(O)cc3o2)c1	8	105	15	6	.	99*
Cc1cc(=O)[nH]c(SCC(=O)Nc2ccc(S(N)(=O)=O)cc2)n1	-1	107	8	-13	7	99*
c1ccc(CCCN2CCOCC2)cc1	-25	126	16	-2	12	2
CCc1noc(C)c1C(=O)N1CCSC1=Nc1cccc(Cl)c1C	17	98	6	5	9	-1
Cc1ccc(/C=c2\sc3nc(-c4cccs4)nn3c2=O)o1	1	98	16	-11	32	99*
O=C(O)C1=C[C@H](c2ccc(C(F)(F)F)cc2)C[C@H](OCc2ccc(CO)cc2)O1	-21	101	13	-3	22*	17
C=CCn1c(NCCO)nc2sc3c(c2c1=O)CCC3	2	102	10	-2	.	86*
